Data set [1] has as its target T1, Proteinase-activated receptor 1 (Homo sapiens, UniProt P25116).
T1 sequence (P25116 whole entry): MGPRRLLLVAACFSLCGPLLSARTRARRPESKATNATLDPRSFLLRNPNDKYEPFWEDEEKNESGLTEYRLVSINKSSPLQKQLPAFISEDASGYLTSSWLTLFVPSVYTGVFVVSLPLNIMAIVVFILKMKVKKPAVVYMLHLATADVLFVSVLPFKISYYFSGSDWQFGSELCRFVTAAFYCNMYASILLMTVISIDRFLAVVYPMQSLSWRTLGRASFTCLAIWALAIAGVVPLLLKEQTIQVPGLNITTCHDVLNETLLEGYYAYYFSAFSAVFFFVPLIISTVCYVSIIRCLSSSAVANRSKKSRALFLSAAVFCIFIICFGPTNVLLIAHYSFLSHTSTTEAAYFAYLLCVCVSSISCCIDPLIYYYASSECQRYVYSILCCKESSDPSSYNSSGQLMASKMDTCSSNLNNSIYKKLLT
Nature of the data set: Inhibition of SFLLRN-NH2-stimulated PAR1-mediated platelet activation in […] assessed as surface expression of P-selectin after 20 mins by flow cytometry. Details: species or system Plasma.

The target of data set [2] is T2, Proteinase-activated receptor 1 (Homo sapiens) (UniProt P25116).
T2 sequence (whole entry): T1 sequence (P25116 whole entry)
Nature of the data set: Inhibition of SFLLRN-NH2-stimulated PAR1-mediated platelet activation in […] assessed as surface expression of P-selectin at 10 uM after 20 mins by flow cytometry. Format: cell-based.

In data set [3] the test system is Plasma. Nature of the data set: Metabolic stability in human plasma assessed as compound remaining at 5 uM after 5 hrs. Format: ADME, cell-free. An outline of the steps: (§1)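 Compound incubated in human or mouse plasma; stability reported as percent remaining after 5 h.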
Data set [4] relates to Plasma. The data set is described as follows: Metabolic stability in mouse plasma assessed as compound remaining at 5 uM after 5 hrs. Type of data set: ADME, cell-free. An outline of the steps:
as §1

The subject of data set [5] is Plasma. Nature of the data set: Plasma protein binding in mouse. Format: ADME, cell-free.
Data set [6] has as its system Plasma. Nature of the data set: Plasma protein binding in human. Type of data set: ADME, cell-free.

For `CCCC(=O)Nc1cccc(NC(=O)c2ccc(F)cc2Br)c1`, in data set [1], the concentration for half-maximal inhibition (IC50) stood at 390 nM. In addition, the inhibition in data set [2] was above 99%.
Take `CCCC(=O)Nc1cccc(NC(=O)c2ccc(F)cc2)c1`: in data set [2], the inhibition is 85%.
As to `O=C(Nc1cccc(N2CCCS2(=O)=O)c1)c1ccccc1Br`, in data set [2], the inhibition worked out at 8%. Also, the Stability in the data set with Plasma [3] is above 99%; in the data set with Plasma [4], 98%. In the data set with Plasma [5], the PPB stood at 76%.
Consider `CCS(=O)(=O)N1CCCc2ccc(NC(=O)c3ccccc3Br)cc21`, for which, in data set [2], the inhibition was 26%. Further, the Stability with Plasma [3] is given as above 99%; with Plasma [4] it was 97%. The PPB came to 98% in the data set on Plasma [6] and 96% with Plasma [5].
Take `CCCC(=O)Nc1cccc(NC(=O)c2ccccc2F)c1`: the IC50 in data set [1] amounted to 970 nM. Besides, the inhibition in data set [2] stood at 99%.
For `CCCC(=O)Nc1cccc(NC(=O)c2cnc3ccccc3c2)c1`, the inhibition in data set [2] was 10%.
Turning to `CCC(C)(C)C(=O)Nc1cccc(NC(=O)c2ccccc2Br)c1`, the inhibition in data set [2] was determined as 21%. In addition, the Stability in the data set on Plasma [3] and with Plasma [4] was above 99% each time. Also, in the data set with Plasma [6], the PPB was determined as 95%.
Regarding `CCC(=O)Nc1cccc(NC(=O)c2ccccc2C)c1C`, the inhibition in data set [2] was determined as 5%.
Still for that read-out and setting: for `CCCC(=O)Nc1cccc(NC(=O)c2ccc(OC)cc2)c1` the value was 15%.
As for `CCCC(=O)Nc1cccc(NC(=O)c2cccnc2)c1`, the inhibition in data set [2] is below 1%.
`CCCCC(=O)Nc1cccc(NC(=O)c2ccccc2Br)c1`: the inhibition in data set [2] was below 1%.
For `CCCC(=O)Nc1cccc(NC(=O)c2ccc(C(F)(F)F)cc2)c1`, the inhibition in data set [2] stood at 30%.
For the compound `CCCC(=O)Nc1cccc(NC(=O)c2ccccc2C(=O)N(C)C)c1`, the inhibition in data set [2] stood at 48%.
Regarding `CCCC(=O)Nc1ccc(NC(=O)c2ccccc2Br)cc1`, the inhibition in data set [2] turned out to be 1%.
Regarding `CCCC(=O)Nc1cccc(NC(=O)c2ccccc2OC(F)(F)F)c1`, in data set [1], the IC50 stood at 710 nM. Further, in data set [2], the inhibition was above 99%.
The matching figures for `CCCC(=O)Nc1cccc(NC(=O)c2cc(C)ccc2Br)c1`: 480 nM and above 99%.
Turning to `CCCC(=O)Nc1cccc(C(=O)Nc2ccccc2Cl)c1`, the inhibition in data set [2] was 67%.
As to `CCCC(=O)Nc1cccc(NC(=O)c2c(C)cccc2C)c1`, the IC50 in data set [1] was 3000 nM. Besides, the inhibition in data set [2] was found to be 98%.
In the same order, the values of `CCCC(=O)Nc1cccc(NC(=O)c2cccc(Cl)c2Cl)c1` are 3120 nM and 99%.
On to `CCCC(=O)Nc1cccc(NC(=O)c2cc(Cl)ccc2Br)c1`, for which the IC50 in data set [1] was 380 nM. Also, the inhibition in data set [2] came out at 68%.
Regarding `CCCC(=O)Nc1ccc2nc(-c3ccccc3Br)[nH]c2c1`, the inhibition in data set [2] came out at 39%.
With `CCCNC(=O)c1coc(NC(=O)c2ccccc2Br)n1`, the inhibition in data set [2] is below 1%.
As to `O=C(Nc1cccc(NC(=O)c2ccccc2Br)c1)c1ccccc1`, in data set [2], the inhibition stood at 67%.
For `CC(=O)N1CCCc2ccc(NC(=O)c3ccccc3Br)cc21`, the inhibition in data set [2] worked out at 10%. In addition, the figures for the Stability with Plasma [3] and with Plasma [4] were 92% and 71%, respectively. The compound also gave a PPB with Plasma [5] of 89%.
As for `O=C(Nc1cc(NC(=O)C2CCCC2)ccn1)c1ccccc1Br`, the inhibition in data set [2] is below 1%.
Regarding `CCCC(=O)Nc1cccc(NC(=O)c2cccc(C#N)c2)c1`, the inhibition in data set [2] amounted to 70%.
Consider `CCCC(=O)Nc1cccc(NC(=O)c2ccco2)c1`, for which the inhibition in data set [2] stood at 30%.
On to `O=C(Nc1cccc(N2CCCCC2=O)c1)c1ccccc1Br`, for which the inhibition in data set [2] was 9%. Moreover, the Stability is listed as 94% in the data set with Plasma [3] and 82% in the data set with Plasma [4]. Moreover, the PPB with Plasma [6] is given as 82%; in the data set on Plasma [5], 72%.
Regarding `CCOC(=O)Nc1cccc(NC(=O)c2ccccc2Br)c1`, the IC50 in data set [1] worked out at 2640 nM. For the same compound, in data set [2], the inhibition turned out to be 98%. Also, the Stability in the data set with Plasma [3] is on record as 85%; in the data set on Plasma [4], 56%. Moreover, the PPB with Plasma [6] came out at 95%; with Plasma [5] it was 87%.
For the compound `CCCC(=O)Nc1cccc(N(C)C(=O)c2ccccc2Br)c1`, the inhibition in data set [2] was below 1%. Besides, the figures for the Stability with Plasma [3] and in the data set on Plasma [4] were 19% and below 1%, respectively. Also, the PPB in the data set with Plasma [6] came to 89%.
As for `CCCC(=O)Nc1cccc(NC(=O)c2cc(F)ccc2Br)c1`, the IC50 in data set [1] amounted to 600 nM. Also, the inhibition in data set [2] was above 99%.
On to `CCCC(=O)Nc1cccc(NC(=O)c2ccccc2OC)c1`, for which the inhibition in data set [2] was determined as 50%.
In the case of `CCCC(=O)Nc1cccc(NC(=O)c2cccc(S(C)(=O)=O)c2)c1`, in data set [2], the inhibition worked out at 25%.
For `CCCNC(=O)c1cccc(NC(=O)c2ccccc2Cl)c1`, in data set [1], the IC50 was 1800 nM. The inhibition in data set [2] came out at 99%.
With `CCCC(=O)Nc1cccc(NC(=O)c2c(Cl)cccc2Br)c1`, in data set [1], the IC50 is 2280 nM. Also, in data set [2], the inhibition was above 99%.
For `Cc1ccccc1C(=O)Nc1cccc(NC(=O)CC(C)C)c1`, in data set [1], the half-inhibitory concentration (IC50) worked out at 1120 nM. For the same compound, in data set [2], the inhibition was above 99%. Besides, the Stability with Plasma [3] is recorded as above 99%; with Plasma [4], 69%. Besides, the PPB is listed as 96% with Plasma [6] and 83% with Plasma [5].
As for `CCCC(=O)Nc1cccc(NCc2ccccc2Br)c1`, the inhibition in data set [2] worked out at 60%. In addition, the Stability was determined as 73% in the data set on Plasma [3] and 1% in the data set on Plasma [4].
With `CCCC(=O)Nc1cccc(NC(=O)c2cccc(C)c2)c1`, the inhibition in data set [2] came out at 88%.
Regarding `CCCC(=O)Nc1cccc(NC(=O)c2cccc(NC(C)=O)c2)c1`, the inhibition in data set [2] was 55%.
As for `CCCC(=O)Nc1cccc(NC(=O)c2ccc(S(C)(=O)=O)cc2)c1`, the inhibition in data set [2] is 10%.
In the case of `CCCC(=O)Nc1cccc(NC(=O)c2ccc(C)cc2)c1`, the inhibition in data set [2] stood at 25%.
As for `CCCC(=O)Nc1cccc(NC(=O)c2cccc([N+](=O)[O-])c2)c1`, the inhibition in data set [2] stood at 55%.
`CC(=O)Nc1cccc(NC(=O)c2ccccc2Cl)c1`: the inhibition in data set [2] stood at 35%.
For the compound `CCCC(=O)Nc1cccc(NC(=O)c2ccccc2C(F)(F)F)c1`, the 50% inhibitory concentration (IC50) in data set [1] was 1290 nM. The inhibition in data set [2] is 99%.
Turning to `CCCC(=O)Nc1ccc(Cl)c(NC(=O)c2ccccc2Br)c1`, in data set [2], the inhibition was found to be 35%.
`CCCC(=O)Nc1cccc(NC(=O)c2ccccc2Cl)c1`: in data set [1], the IC50 was 1100 nM. For the same compound, the inhibition in data set [2] is above 99%.
For the compound `CCCCS(=O)(=O)Nc1cccc(NC(=O)c2ccccc2Br)c1`, in data set [2], the inhibition was 31%. The Stability was 97% in the data set on Plasma [3] and above 99% in the data set on Plasma [4].
In the case of `CCCC(=O)Nc1cccc(NC(=O)c2ccc(Cl)cc2)c1`, the inhibition in data set [2] turned out to be 80%.
Take `Cc1ccccc1C(=O)Nc1cccc(NC(=O)Cc2ccc(Cl)cc2)c1`: in data set [2], the inhibition was 40%.
For `CCCC(=O)Nc1cccc(NC(=O)c2ccccc2)c1`, in data set [2], the inhibition came to 64%.
In the case of `CCCC(=O)Nc1cccc(NC(=O)c2ccccc2-c2ccccc2)c1`, the inhibition in data set [2] is below 1%.
On to `CCCCNc1cccc(NC(=O)c2ccccc2Br)c1`, for which, in data set [1], the IC50 was 340 nM. The inhibition in data set [2] is above 99%. The values for the Stability with Plasma [3] and in the data set with Plasma [4] were 99% and 97%, respectively. Further, the PPB is 97% in the data set on Plasma [6] and 96% in the data set with Plasma [5].
On to `CCS(=O)(=O)Nc1cccc(NC(=O)c2ccccc2Br)c1`, for which the inhibition in data set [2] came out at 27%. In addition, the Stability in the data set on Plasma [3] was 99%; in the data set on Plasma [4], above 99%. Further, the PPB with Plasma [6] turned out to be 93%; in the data set on Plasma [5], 69%.
`CCCC(=O)Nc1cccc(NC(=O)c2ccccc2C)c1`: the IC50 in data set [1] is 770 nM. Besides, the inhibition in data set [2] is 98%.
For the compound `CCCC(=O)Nc1ccnc(NC(=O)c2ccccc2Br)c1`, the inhibition in data set [2] was below 1%.
Regarding `O=C(Nc1cccc(NC(=O)C2CCCC2)c1)c1ccccc1Br`, the IC50 in data set [1] amounted to 520 nM. For the same compound, in data set [2], the inhibition is 91%. In the data set with Plasma [4], the Stability was 26%.
On to `CCCC(=O)N(C)c1cccc(NC(=O)c2ccccc2Br)c1`, for which, in data set [2], the inhibition is 8%. For the same compound, the Stability in the data set on Plasma [3] came to 90%; in the data set with Plasma [4] it was 85%. Further, the PPB in the data set on Plasma [6] worked out at 98%; in the data set with Plasma [5], 85%.
In the case of `CN(C(=O)c1ccccc1Br)c1cccc(NC(=O)C2CCCC2)c1`, the inhibition in data set [2] is below 1%. Moreover, the values for the Stability in the data set with Plasma [3] and in the data set on Plasma [4] were 64% and 40%, respectively. Moreover, the PPB in the data set with Plasma [6] worked out at 95%; in the data set with Plasma [5] it was 90%.
As for `CCCC(=O)Nc1cccc(NC(=O)c2ccccc2CC)c1`, the IC50 in data set [1] was determined as 520 nM. Further, the inhibition in data set [2] is above 99%.
Regarding `CCCC(=O)Nc1cccc(NC(=O)c2cccc(-c3ccccc3)c2)c1`, the IC50 in data set [1] is 2200 nM. The inhibition in data set [2] came to 98%.
`CC(C)CNC(=O)c1coc(NC(=O)c2ccccc2Br)n1`: in data set [2], the inhibition was below 1%.
For `CCCC(=O)Nc1cccc(NC(=O)c2ccccc2S(C)(=O)=O)c1`, the inhibition in data set [2] turned out to be 21%.
Turning to `CC(C)C(=O)Nc1cccc(NC(=O)c2ccccc2Br)c1`, the IC50 in data set [1] came to 1410 nM. For the same compound, in data set [2], the inhibition came to 88%. The Stability in the data set with Plasma [4] is 83%.
Turning to `O=C(Nc1ccnc(NC(=O)c2ccccc2Br)c1)c1ccccc1`, the inhibition in data set [2] stood at 11%.

Values taken from ChEMBL document CHEMBL2046322, “Discovery of 1,3-Diaminobenzenes as Selective Inhibitors of Platelet Activation at the PAR1 Receptor” (ACS Med Chem Lett, 2012).
